Test results published in article PMC5024769 (Drug Design, Development and Therapy, 2016).
Entries after “also recorded” stand apart in the source; their conditions may differ. One block for each compound: values may come before it.

How the values were obtained:
[1] = In vitro stability in rat plasma; type: in vitro ADME; settings: 60 minutes incubation with rat plasma
In short: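 Rat plasma was separated by centrifugation and diluted with pH 7.4 phosphate buffer to 80% final. Test compound (20 µM final) was incubated at 37°C for 60 min with agitation, then quenched with MeOH plus CH3CN. Analysis was by HPLC-UV at 254 nm, with acetonitrile–water gradient, mobile phase pH 7.0 (NH4OH) and methyl biphenyl-4-carboxylate internal standard (20 µM). Three independent experiments in duplicate.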

[2] = tested on: diabetic rats (Rattus norvegicus); experiment: Blood glucose after a single dose in diabetes model induced by STZ; type: in vivo; settings: for Blood glucose after single dose / Hypoglycemic activity (in words) / Blood glucose before single dose: STZ diabetic rats; for Blood glucose after single dose / Hypoglycemic activity (in words): 20 mg·kg−1 ip, single dose; for Blood glucose before single dose: value before treatment (time control)
In short: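 Diabetes was induced in rats by single iv STZ (60 mg·kg−1 in citrate buffer, pH 4.5). After 4 weeks, male Wistar rats (180–220 g) with glycemia >300 mg/dL were used. Groups were non-diabetic, diabetic plus DMSO vehicle, and diabetic plus test compound (single 20 mg·kg−1 ip dose). Plasma glucose was read by glucometer at 0, 30, 60, 120 and 180 min. n=7/group; mean ± SEM; Student's t-test versus time control.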

[3] = tested on: diabetic rats (Rattus norvegicus); experiment: Blood glucose during 7 days' treatment of STZ diabetic rats; type: in vivo; settings: 50 mg/kg once a day for 7 days
In short: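 Male Wistar rats (180–220 g) were made diabetic by single iv STZ (60 mg·kg−1, citrate buffer pH 4.5); after 4 weeks, those with glycemia >300 mg/dL were used. They received test compound 50 mg·kg−1 ip once daily for 7 days, with DMSO as vehicle. Plasma glucose was measured before treatment and on days 3 and 7.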

[4] = tested on: diabetic rats (Rattus norvegicus); experiment: Thermal hyperalgesia; type: in vivo; settings: STZ diabetic rats
In short: (§1)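 Male Wistar rats (180–220 g) were made diabetic by single iv STZ 60 mg·kg−1 (glycemia >300 mg/dL). Thermal hyperalgesia was scored as paw withdrawal latency to radiant heat on the hind paw (plantar meter). Mechanical allodynia was scored as paw withdrawal threshold to pressure (digital analgesiometer). Readings were taken before and 4 weeks after induction, then 3 and 7 days into daily test compound 50 mg·kg−1 ip (DMSO vehicle). n=5/group; mean ± SEM; two-way ANOVA.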

[5] = tested on: diabetic rats (Rattus norvegicus); experiment: Mechanical allodynia; type: in vivo; settings: STZ diabetic rats
In short: as §1

[6] = In vitro chemical stability in buffer at pH 2.0 and pH 7.4; type: physicochemical; settings: pH 2.0, 20 µM, 37°C
In short: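 DMSO stocks (5–10 mM) were diluted into pH 2 buffer (0.2 M KCl/0.2 M HCl) or pH 7.4 dibasic phosphate buffer, giving 20 µM test compound. Samples were held in a 37°C water bath with vigorous stirring for 0, 30, 60 and 120 min. Acid samples were then neutralised with pH 8.4 phosphate buffer. % remaining = peak area at each time / area at 0 min × 100. At least two experiments in triplicate.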

PPARγ [7] = molecular target: T1, PPARγ (Homo sapiens, UniProt P37231); settings: cited from earlier work
T1 sequence (P37231 1-505): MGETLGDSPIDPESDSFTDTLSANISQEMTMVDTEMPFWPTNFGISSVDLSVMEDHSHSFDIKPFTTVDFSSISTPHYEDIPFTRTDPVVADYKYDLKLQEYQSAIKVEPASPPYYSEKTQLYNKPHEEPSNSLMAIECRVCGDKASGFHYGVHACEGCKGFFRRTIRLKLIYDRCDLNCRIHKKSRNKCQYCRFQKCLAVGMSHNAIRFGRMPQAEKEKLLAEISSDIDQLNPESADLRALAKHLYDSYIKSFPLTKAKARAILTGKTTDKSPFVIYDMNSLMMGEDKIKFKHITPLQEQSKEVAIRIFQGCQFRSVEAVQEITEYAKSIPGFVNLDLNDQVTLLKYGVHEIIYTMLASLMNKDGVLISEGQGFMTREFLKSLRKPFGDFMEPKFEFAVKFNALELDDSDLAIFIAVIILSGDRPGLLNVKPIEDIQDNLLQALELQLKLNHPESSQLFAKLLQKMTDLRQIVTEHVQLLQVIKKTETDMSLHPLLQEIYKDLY

[8] = tested on: diabetic neuropathic pain model induced by STZ in rats; settings: cited from earlier work
PPARγ [9] = molecular target: T1, PPARγ; experiment: PPARγ binding assay performed by CEREP; settings: single concentration 30 µM, rosiglitazone as positive control

Plasma stability (in words) [1]: very stable
Structure (SMILES): COc1ccc(S(=O)(=O)N/N=C/c2cccc(C(=O)O)c2)cc1OC [Compound 4, (E)-3-((2-(3,4-dimethoxyphenylsulfonyl) hydrazono)methyl)benzoic acid]

Plasma stability (in words) [1]: very stable
Solubility in DMSO ([2]; dosing vehicle DMSO): partially insoluble in DMSO
Structure (SMILES): COC(=O)c1cccc(/C=N/N(C)S(=O)(=O)c2ccc(OC)c(OC)c2)c1 [Compound 5, (E)-methyl 3-((2-(3,4-dimethoxyphenylsulfonyl)-2-methylhydrazono)methyl)benzoate]

Plasma stability (in words) [1]: unstable
Structure (SMILES): COC(=O)c1ccc(/C=N/NS(=O)(=O)c2ccc(OC)c(OC)c2)cc1 [Compound 7, (E)-methyl 4-((2-(3,4-dimethoxyphenylsulfonyl)hydrazono)methyl)benzoate]
Blood glucose after single dose [2]: 182.2 ± 22.7 mg/dL
Hypoglycemic activity (in words) [2]: showed hypoglycemic activity
Blood glucose before single dose [2]: 384.0 ± 41.9 mg/dL
Hypoglycemic activity (in words) [3]: promoted hypoglycemic activity only after 7 days of treatment
Paw withdrawal latency (PWL), after 3 days of treatment ([4]; 50 mg·kg−1 ip): 12.2 ± 0.9 s
Paw withdrawal latency (PWL), after 7 days of treatment ([4]; 50 mg·kg−1 ip): 13.3 ± 0.2 s
Paw withdrawal latency (PWL), before treatment ([4]; four weeks after induction): 8.5 ± 0.2 s
Effect on diabetic neuropathic pain (in words) ([4]; long-term administration, 50 mg·kg−1 ip): reduced diabetic neuropathic pain
Paw withdrawal threshold (PWT), after treatment ([5]; 50 mg·kg−1 ip, long-term administration): 36.7 ± 0.9 g
Paw withdrawal threshold (PWT), before treatment ([5]; four weeks after induction): 24.0 ± 1.4 g

Inhibition of control specific binding to PPARγ (PPARγ [9]): unable to bind to PPARγ
Structure (SMILES): COc1ccc(S(=O)(=O)N/N=C/c2ccc(C(=O)O)cc2)cc1OC [Compound 10, (E)-4-((2-(3,4-dimethoxyphenylsulfonyl) hydrazono)methyl)benzoic acid]

Continued, compound first:

Structure (SMILES): COC(=O)c1ccc(/C=N/N(C)S(=O)(=O)c2ccc(OC)c(OC)c2)cc1 [Compound 6, (E)-methyl 4-((2-(3,4-dimethoxyphenylsulfonyl)-2-methylhydrazono)methyl)benzoate]
Plasma stability (in words) [1]: unstable
Blood glucose after single dose [2]: 255.3 ± 42.2 mg/dL
Hypoglycemic activity (in words) [2]: showed hypoglycemic activity
Blood glucose before single dose [2]: 397.1 ± 38.2 mg/dL

Structure (SMILES): COc1ccc(S(=O)(=O)N/N=C/c2ccc(C#N)cc2)cc1OC [Compound 8, (E)-N′-(4-cyanobenzylidene)-3,4-dimethoxybenzenesulfonohydrazide]
Chemical stability [6]: unstable
Plasma stability (in words) [1]: unstable

Structure (SMILES): COc1ccc(S(=O)(=O)N(C)/N=C/c2ccc(C#N)cc2)cc1OC [Compound 9, (E)-N′-(4-cyanobenzylidene)-3,4-dimethoxy-N-methylbenzene-sulfonohydrazide]
Plasma stability (in words) [1]: very stable; also recorded: high chemical and plasma stability
Hypoglycemic activity (in words) [2]: did not reduce hyperglycemia
PPARγ activity as described earlier (PPARγ [7]): partial agonist of PPARγ
Glucose levels after 7 days ([8]; 50 mg/kg for 7 days, vehicle 410.0±58.0 mg/dL): 242.4 ± 55.3 mg/dL
Antinociceptive activity ([8]; diabetic neuropathic pain model induced by STZ in rats): antinociceptive agent
